Published values from different studies.
Compare with care: the assays were run in different laboratories.
MET M1250T: Hepatocyte growth factor receptor (MET, Homo sapiens, UniProt P08581, M1250T)
MET: Hepatocyte growth factor receptor (MET, Homo sapiens, UniProt P08581)
MET Y1235D: Hepatocyte growth factor receptor (MET, Homo sapiens, UniProt P08581, Y1235D)

| Compound | target | assay | setting | quantity | result |
| --- | --- | --- | --- | --- | --- |
| CNC(=O)c1cc2c(Oc3ccc(NC(=O)C4(C(=O)Nc5ccc(F)cc5)CC4)cc3)ccnc2cc1OC | Hepatocyte growth factor receptor (MET, Homo sapiens, UniProt P08581, Y1230D) | enzyme activity, inhibitor, radiometric | 1 µM | inhibition | 100% |
| CCCOc1ccc([C@@H]2[C@@H](C(=O)O)[C@H](c3ccc4c(c3)OCO4)CN2CC(=O)Nc2c(CC)cccc2CC)cc1 | MET M1250T | cell-free assay, competition with immobilised ligand | 1 µM | remaining binding | 81% |
| O=C(Nc1cnn(-c2csc(C(=O)NC3COC3)c2)c1)Nc1c(F)cccc1Cl | MET | enzyme activity, inhibitor | 5 µM | remaining activity | 86.1% |
| CN(C)c1ncc(F)c(-c2cnn3ncccc23)n1 | MET M1250T | binding | 1 µM | remaining binding | 100% |
| Cc1cnc(NC2CCOCC2)nc1-n1cnc(C(=O)NC(CN)c2cc(F)cc(Cl)c2)c1 (stereo not drawn) | MET | enzyme activity, inhibitor, radiometric | 1 µM | remaining activity | 101% |
| O=C(Nc1cnn(-c2csc(C(=O)NC3COC3)c2)c1)Nc1ccccc1Cl | MET | enzyme activity, inhibitor | 5 µM | remaining activity | 102% |
| N[C@H]1CCN(c2nccc(-c3cnn4ncccc34)n2)C1 | MET Y1235D | binding | 1 µM | remaining binding | 100% |
| CC(C)(C)c1nc2c(s1)c1nc(N)ncc1c1ccc(NS(=O)(=O)c3c(F)cccc3F)c(F)c12 | MET | enzyme activity, inhibitor, radiometric | 1 µM | remaining activity | 90% |
| CC1CCCN1c1nccc(-c2cnn3ncccc23)n1 (stereo not drawn) | MET M1250T | binding | 1 µM | remaining binding | 100% |
| Cc1cc(NC(=O)c2cccc3cc(-c4cccc5[nH]nc(N)c45)ccc23)ccc1F | Hepatocyte growth factor receptor (MET, Homo sapiens, UniProt P08581, Y1230H) | enzyme activity, inhibitor | 0.1 µM | activity vs control | 106% |
| CC(C)CC(=O)N1CCc2nc(-c3ccc(Br)cc3)nc(N(C)Cc3ccccc3)c2C1 | MET | cell-free assay, competition with immobilised ligand | 0.1 µM | remaining binding | 99% |
| CN(CCCC(F)(F)F)c1nccc(-c2cnn3ncccc23)n1 | MET M1250T | binding | 1 µM | remaining binding | 100% |
| O=C(O)c1cc(-c2ccc(C3CCNCC3)cc2)c2ccc(-c3ccc(C(F)(F)F)cc3)cc2c1 | MET Y1235D | cell-free assay, competition with immobilised ligand | 1 µM | remaining binding | 100% |
| Nc1ncnc2occ(-c3ccc(NC(=O)Nc4cc(C(F)(F)F)ccc4F)cc3)c12 | MET M1250T | cell-free assay | 20 µM | remaining signal | 4.1% |
| Cc1nccc(COC(=O)N2C[C@@H]3[C@@H](CNC(=O)c4ccc5[nH]nnc5c4)[C@@H]3C2)n1 | MET Y1235D | cell-free assay, competition with immobilised ligand | 1 µM | remaining binding | 92% |
| COc1cc(Nc2c(C#N)cnc3cc(OCCCN4CCN(C)CC4)c(OC)cc23)c(Cl)cc1Cl | MET | cell-free assay | 0.5 µM | remaining signal | 84.5% |
| Nc1cnc(N2CCc3cc(S(=O)(=O)Nc4c(F)cc(Cl)cc4F)cc(N4CCCC4=O)c32)nc1 | MET Y1235D | cell-free assay, competition with immobilised ligand | 1 µM | remaining binding | 69% |
| COc1cc(Cl)c(C(=O)N[C@@H](CN[C@H]2CC[C@@H](N)CC2)Cc2ccc(C#N)cc2)cc1-c1ccc(CN[C@H](C)c2ccc(C)cc2)o1 | MET | enzyme activity, inhibitor | 1 µM | remaining activity | 63% |
| COc1cc2ncnc(Nc3ccc(F)c(Cl)c3)c2cc1OCCCN1CCOCC1 | MET | cell-free assay | 0.5 µM | remaining signal | 92.4% |
| COc1ccnn2ncc(-c3ccnc(N(C)C)n3)c12 | MET M1250T | binding | 1 µM | remaining binding | 100% |
| O=C(N[C@H]1CCCCC/C=C\C2C[C@@]2(C(=O)O)NC(=O)[C@@H]2C[C@@H](Oc3ccncc3)CN2C1=O)OC1CCCC1 (stereo partly drawn) | MET M1250T | cell-free assay, competition with immobilised ligand | 1 µM | remaining binding | 92% |
| O=C1NC(=O)c2cc(Nc3ccc(F)cc3)c(Nc3ccc(F)cc3)cc21 | MET | cell-free assay | 0.5 µM | remaining signal | 96.7% |
| Cc1c(NC(=O)c2cc(C(N)=O)nc3cc(F)ccc23)c(C(F)(F)F)nn1Cc1ccc(C(C)(C)C)cc1 | MET Y1235D | cell-free assay, competition with immobilised ligand | 1 µM | remaining binding | 84% |
| C[C@@H]1CCN(c2nccc(-c3cnn4ncccc34)n2)C1 | MET | binding | 1 µM | remaining binding | 84% |
| CC/C(=N\NC(=O)NCc1cccc(O)c1)c1ccc(O)c(C)c1O | MET Y1235D | enzyme activity, inhibitor | 0.1 µM | inhibition | 0.7% |
| Cc1ccc(NC(=O)c2ccc(C)c(C(F)(F)F)c2)cc1C#Cc1nn(C2CCC(O)CC2)c2ncnc(N)c12 (stereo not drawn) | Hepatocyte growth factor receptor (MET, Homo sapiens, UniProt P08581, D1228H) | cell-free assay | 10 µM | remaining signal | 124% |
| Cc1ccc(C(=O)Nc2ccc(CN3CCN(C)CC3)c(C(F)(F)F)c2)cc1C#Cc1cnc2cccnn12 | MET M1250T | cell-free assay | 23.5 nM | remaining signal | 86% |
| Cc1cnn2ncc(-c3ccnc(N(C)C)n3)c2c1 | MET Y1235D | binding | 1 µM | remaining binding | 87% |
| CO[C@@H](C)c1c(Nc2ccc([C@H](N(C)C(=O)C3CCS(=O)(=O)CC3)C(F)(F)F)cc2)cnc2cc(Cl)nn12 | MET Y1235D | cell-free assay, competition with immobilised ligand | 1 µM | remaining binding | 100% |
| N#CCCc1ccc2c(c1)-c1[nH]c3ccc([N+](=O)[O-])cc3c1CC(=O)N2 | MET | cell-free assay | 0.5 µM | remaining signal | 119% |
